# Laboratory results reported in PubChem BioAssay.
# Active and inactive are the calls of the source.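 The calls were made as follows, unless noted: active = Her2 level under about 52% in both replicate screens, with viability over 70% of control (limit read from the data); inconclusive = Her2 under the limit in one screen only, or viability under 70%; inactive = Her2 level above the set limit.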
# Experiments:
# [1] = reducers of endogenous Her2 protein level, primary screen, SKBR3 breast tumor cells, AlphaScreen, ATP viability (AID 461); conditions: 18-24 h, measured here: SKBR3 viability, ATP luminescence, at 10 µM;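 as to Her2 level: lower value means less Her2 protein in the cells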;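 as to viability: percent of carrier control wells set as 100% viability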
# [2] = biological target: Receptor tyrosine-protein kinase erbB-2 (Homo sapiens) (UniProt P04626); assay: as above; conditions: 18-24 h, at 10 µM, stronger effect = lower value
# Receptor tyrosine-protein kinase erbB-2 (Homo sapiens), sequence (P04626 whole entry, looked up): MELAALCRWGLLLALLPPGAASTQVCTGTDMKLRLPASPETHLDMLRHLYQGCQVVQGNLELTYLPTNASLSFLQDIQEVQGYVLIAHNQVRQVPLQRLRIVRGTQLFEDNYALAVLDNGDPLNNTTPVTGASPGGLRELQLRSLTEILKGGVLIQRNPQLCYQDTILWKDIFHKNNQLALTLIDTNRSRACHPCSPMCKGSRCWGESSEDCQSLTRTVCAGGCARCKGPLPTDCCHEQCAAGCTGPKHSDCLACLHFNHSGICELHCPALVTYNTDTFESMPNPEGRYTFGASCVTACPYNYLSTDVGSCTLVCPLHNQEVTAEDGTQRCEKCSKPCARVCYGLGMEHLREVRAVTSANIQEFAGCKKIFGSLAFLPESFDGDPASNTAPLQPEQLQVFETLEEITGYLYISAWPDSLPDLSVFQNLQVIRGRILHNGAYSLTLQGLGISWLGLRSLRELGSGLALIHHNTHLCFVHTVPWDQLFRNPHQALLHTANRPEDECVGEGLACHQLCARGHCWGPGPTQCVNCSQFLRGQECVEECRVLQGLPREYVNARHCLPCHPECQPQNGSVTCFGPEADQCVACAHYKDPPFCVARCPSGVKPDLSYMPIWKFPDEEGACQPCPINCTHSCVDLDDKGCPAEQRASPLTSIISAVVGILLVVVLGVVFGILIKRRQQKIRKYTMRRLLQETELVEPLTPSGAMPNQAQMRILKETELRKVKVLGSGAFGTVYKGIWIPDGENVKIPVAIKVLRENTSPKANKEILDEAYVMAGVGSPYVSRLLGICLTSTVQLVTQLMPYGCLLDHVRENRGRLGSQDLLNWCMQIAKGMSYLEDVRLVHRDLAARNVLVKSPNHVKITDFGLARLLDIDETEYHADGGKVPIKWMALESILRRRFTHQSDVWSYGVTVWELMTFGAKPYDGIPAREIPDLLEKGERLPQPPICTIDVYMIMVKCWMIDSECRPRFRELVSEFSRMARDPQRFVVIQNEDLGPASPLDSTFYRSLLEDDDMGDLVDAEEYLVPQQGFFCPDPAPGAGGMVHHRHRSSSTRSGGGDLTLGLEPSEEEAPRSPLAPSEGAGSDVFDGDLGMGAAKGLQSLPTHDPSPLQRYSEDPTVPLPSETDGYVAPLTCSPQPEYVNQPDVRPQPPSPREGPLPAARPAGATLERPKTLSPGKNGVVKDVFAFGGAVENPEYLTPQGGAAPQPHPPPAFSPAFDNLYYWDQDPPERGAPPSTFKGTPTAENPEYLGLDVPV
# [3] = SK-BR-3 cell growth inhibitors, pilot screen, 24 h, human (AID 572;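 active = viability at or below 10% of carrier control in both of two separate runs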;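 also: compound exposure lasted between 18 and 24 h rather than exactly 24 h; 100% = carrier-treated control wells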); conditions: SK-BR-3 viability, CellTiter-Glo luminescence, at 10 µM, stronger effect = lower value
# [4] = HUVEC growth inhibition – cell-based, human, primary screen (AID 575;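 active = viability at or below 30% in both replicate assays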;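 also: 100% = median of untreated cell wells with 0.1% DMSO on each plate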); conditions: HUVEC proliferation, CellTiter-Glo luminescence, 72 h; at 10 µM; stronger effect = lower value
# How it was run: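 Timing: 72 h treatment at 37 °C; material: HUVEC primary cells; technique: CellTiter-Glo luminescence measuring cellular ATP; controls: vehicle and MePR control wells; measure: percent of median DMSO-control luminescence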
# [5] = growth inhibitors of H69AR lung tumor, primary screen, human, duplicate replicates (AID 580;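 active = viability at or under a set limit in both replicates, limit being median viability minus 3 SD, cut at about 48% in these data, passing the limit was not always enough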;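 also: 100% = mean luminescence of untreated wells and 0% = no signal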); conditions: H69AR lung tumor cells viability, ATP luminescence, 72 h; at 10 µM; stronger effect = lower value
# [6] = reversal of MRP1-mediated doxorubicin resistance, pilot screen, H69AR cells, doxorubicin co-treatment (AID 601;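 active = viability loss from added drug above about 55%, and viability with drug at most 40%, in both replicates, limit read from the data, passing the limit was not always enough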); conditions: CellTiter-Glo, 72 h, at 10 µM; for differential viability (reversal): stronger effect = higher value
# [7] = 384-well plate pilot, post-Golgi transport modulator project, inhibition of yeast transport mutant growth (AID 636; in the data active = inhibition above about 31%); conditions: absorbance 615 nm, about 18 h, stronger effect = higher value
# [8] = growth suppression of yeast trafficking mutant, preliminary HTS, modulators of trafficking downstream of Golgi apparatus project, 1536-format plate, OD 615 nm (AID 637; in the data active = inhibition above about 30%); conditions: yeast transport mutant growth, absorbance 615 nm, 18 h; stronger effect = higher value
# [9] = H69AR cells + 2 uM doxorubicin, measured here: viability with 2 uM doxorubicin, stronger effect = lower value
# [10] = H69AR cells, compound alone cytotoxicity
smiles,measurement,setting,value
O=c1c2cc(N3CCOCC3)ccc2[nH]c(=S)n1CCCN1CCCCC1,viability,[1],83.5%
same,Her2 level,[2],93.5% (inactive)
same,viability,[3],83.5% (inactive)
same,viability,[4],84.9% (inactive)
same,viability,[5],95.9% (inactive)
same,differential viability (reversal),[6]; H69AR cells + 2 uM doxorubicin,4.74% (inactive)
same,viability,[6]; [9],91.2%
same,viability,[6]; [10],95.9%
same,inhibition,[7],-4.59% (inactive)
same,inhibition,[8],-8.36% (inactive)
O=C(O)c1cc(=O)cc(C(=O)O)[nH]1,viability,[1],80.5%
same,Her2 level,[2],91.5% (inactive)
same,viability,[3],80.5% (inactive)
same,viability,[4],102% (inactive)
same,viability,[5],105% (inactive)
same,differential viability (reversal),[6]; H69AR cells + 2 uM doxorubicin,12.5% (inactive)
same,viability,[6]; [9],92.7%
same,viability,[6]; [10],105%
same,inhibition,[7],0% (inactive)
same,inhibition,[8],22.9% (inactive)
Cc1ccc(CCNC(=O)Cn2cccc2)cc1,viability,[1],112%
same,Her2 level,[2],98% (inactive)
same,viability,[3],112% (inactive)
same,viability,[4],110% (inactive)
same,viability,[5],99.5% (inactive)
same,differential viability (reversal),[6]; H69AR cells + 2 uM doxorubicin,5.51% (inactive)
same,viability,[6]; [9],94%
same,viability,[6]; [10],99.5%
same,inhibition,[7],-4.73% (inactive)
same,inhibition,[8],0.67% (inactive)
Cn1c(Cc2csc(N)n2)nnc1SCC(=O)NCc1ccccc1,viability,[1],93%
same,Her2 level,[2],99.5% (inactive)
same,viability,[3],93% (inactive)
same,viability,[4],114% (inactive)
same,viability,[5],100% (inactive)
same,differential viability (reversal),[6]; H69AR cells + 2 uM doxorubicin,-11.2% (inactive)
same,viability,[6]; [9],111%
same,viability,[6]; [10],100%
same,inhibition,[7],0.39% (inactive)
same,inhibition,[8],-4.52% (inactive)
COc1ccc(C)cc1NC(=O)CSc1nnnn1Cc1ccccc1,viability,[1],83%
same,Her2 level,[2],96.5% (inactive)
same,viability,[3],83% (inactive)
same,viability,[4],82.1% (inactive)
same,viability,[5],96.8% (inactive)
same,differential viability (reversal),[6]; H69AR cells + 2 uM doxorubicin,6% (inactive)
same,viability,[6]; [9],90.8%
same,viability,[6]; [10],96.8%
same,inhibition,[7],-1.49% (inactive)
same,inhibition,[8],-2.62% (inactive)
Cc1ccc(CCNC(=O)C2CCCN(S(=O)(=O)c3cnc[nH]3)C2)cc1 (stereo not given),viability,[1],102%
same,Her2 level,[2],121% (inactive)
same,viability,[3],102% (inactive)
same,viability,[4],101% (inactive)
same,viability,[5],101% (inactive)
same,differential viability (reversal),[6]; H69AR cells + 2 uM doxorubicin,6.71% (inactive)
same,viability,[6]; [9],94%
same,viability,[6]; [10],101%
same,inhibition,[7],-0.8% (inactive)
same,inhibition,[8],-2.17% (inactive)
Cc1cc(-c2nc3ncccc3o2)ccc1N,viability,[1],99%
same,Her2 level,[2],76.5% (inactive)
same,viability,[3],99% (inactive)
same,viability,[4],92.6% (inactive)
same,viability,[5],90.4% (inactive)
same,differential viability (reversal),[6]; H69AR cells + 2 uM doxorubicin,6.33% (inactive)
same,viability,[6]; [9],84%
same,viability,[6]; [10],90.4%
same,inhibition,[7],-2.37% (inactive)
same,inhibition,[8],11% (inactive)
C=Cn1c(C(=O)O)cc(CC)c1-c1ccccc1,viability,[1],96%
same,Her2 level,[2],101% (inactive)
same,viability,[3],96% (inactive)
same,viability,[4],100% (inactive)
same,viability,[5],106% (inactive)
same,differential viability (reversal),[6]; H69AR cells + 2 uM doxorubicin,2.8% (inactive)
same,viability,[6]; [9],104%
same,viability,[6]; [10],106%
same,inhibition,[7],-4.4% (inactive)
same,inhibition,[8],-7.42% (inactive)
COc1ccc(CCn2c(=N)c(C#N)cc3c(=O)n4ccccc4nc32)cc1,viability,[1],95%
same,Her2 level,[2],84.5% (inactive)
same,viability,[3],95% (inactive)
same,viability,[4],79.7% (inactive)
same,viability,[5],65.2% (inactive)
same,differential viability (reversal),[6]; H69AR cells + 2 uM doxorubicin,2.31% (inactive)
same,viability,[6]; [9],62.9%
same,viability,[6]; [10],65.2%
same,inhibition,[7],-8.78% (inactive)
same,inhibition,[8],5.17% (inactive)
CC(NS(=O)(=O)c1ccc(F)cc1)C(c1cccs1)N1CCN(C)CC1 (stereo not given),viability,[1],118%
same,Her2 level,[2],133% (inactive)
same,viability,[3],118% (inactive)
same,viability,[4],87.9% (inactive)
same,viability,[5],96.7% (inactive)
same,differential viability (reversal),[6]; H69AR cells + 2 uM doxorubicin,14.4% (inactive)
same,viability,[6]; [9],82.3%
same,viability,[6]; [10],96.7%
same,inhibition,[7],-3.29% (inactive)
same,inhibition,[8],-5.67% (inactive)
c1cnc2c(SCc3ccc(-c4nnco4)cc3)cccc2c1,viability,[1],98.5%
same,Her2 level,[2],101% (inactive)
same,viability,[3],98.5% (inactive)
same,viability,[4],80.7% (inactive)
same,viability,[5],97.2% (inactive)
same,differential viability (reversal),[6]; H69AR cells + 2 uM doxorubicin,12.1% (inactive)
same,viability,[6]; [9],85.2%
same,viability,[6]; [10],97.2%
same,inhibition,[7],-2.03% (inactive)
same,inhibition,[8],-12.4% (inactive)
COC(=O)C(NC(C)=O)(Nc1ccccn1)C(F)(F)F (stereo not given),viability,[1],98%
same,Her2 level,[2],78% (inactive)
same,viability,[3],98% (inactive)
same,viability,[4],105% (inactive)
same,viability,[5],89% (inactive)
same,differential viability (reversal),[6]; H69AR cells + 2 uM doxorubicin,-5.41% (inactive)
same,viability,[6]; [9],94.4%
same,viability,[6]; [10],89%
same,inhibition,[7],-1.97% (inactive)
same,inhibition,[8],-7.64% (inactive)
CNC(=O)CSc1nnc(-c2cc3c(C)nn(-c4ccccc4)c3s2)n1C,viability,[1],112%
same,Her2 level,[2],112% (inactive)
same,viability,[3],112% (inactive)
same,viability,[4],99.2% (inactive)
same,viability,[5],109% (inactive)
same,differential viability (reversal),[6]; H69AR cells + 2 uM doxorubicin,22.3% (inactive)
same,viability,[6]; [9],86.9%
same,viability,[6]; [10],109%
same,inhibition,[7],-0.13% (inactive)
same,inhibition,[8],-2.54% (inactive)
Cc1cccc(NC(=O)CC(C)(C)C)c1,viability,[1],110%
same,Her2 level,[2],90.5% (inactive)
same,viability,[3],110% (inactive)
same,viability,[4],92.4% (inactive)
same,viability,[5],97.9% (inactive)
same,differential viability (reversal),[6]; H69AR cells + 2 uM doxorubicin,2.31% (inactive)
same,viability,[6]; [9],95.6%
same,viability,[6]; [10],97.9%
same,inhibition,[7],-6.53% (inactive)
same,inhibition,[8],-5.08% (inactive)
Cc1nc(CCNC(=O)c2ccccc2)cs1,viability,[1],92.5%
same,Her2 level,[2],95% (inactive)
same,viability,[3],92.5% (inactive)
same,viability,[4],106% (inactive)
same,viability,[5],98.5% (inactive)
same,differential viability (reversal),[6]; H69AR cells + 2 uM doxorubicin,7.85% (inactive)
same,viability,[6]; [9],90.6%
same,viability,[6]; [10],98.5%
same,inhibition,[7],0.27% (inactive)
same,inhibition,[8],4.03% (inactive)
CCCOC(=O)c1ccc(-c2c(C)noc2-c2ccc(OC)cc2O)o1,viability,[1],98%
same,Her2 level,[2],74.5% (inactive)
same,viability,[3],98% (inactive)
same,viability,[4],46.3% (inactive)
same,viability,[5],75.8% (inactive)
same,differential viability (reversal),[6]; H69AR cells + 2 uM doxorubicin,-10.3% (inactive)
same,viability,[6]; [9],86%
same,viability,[6]; [10],75.8%
same,inhibition,[7],-4.81% (inactive)
same,inhibition,[8],-9.33% (inactive)
